ChEMBL document CHEMBL4765452, “Discovery of (E)-N-(4-methyl-5-(3-(2-(pyridin-2-yl)vinyl)-1H-indazol-6-yl)thiazol-2-yl)-2-(4-methylpiperazin-1-yl)acetamide (IHMT-TRK-284) as a novel orally available type II TRK kinase inhibitor capable of overcoming multiple resistant mutants” (Eur J Med Chem, 2020)
Calls of active or inactive are those of the source. No cut-off for these calls is given here.

Tests used:
[1] = Toxicity in mouse xenografted with mouse BAF3 cells harboring […] TRKA-F589L mutant assessed as effect on body weight at 40 to 80 mg/kg, po administered once daily for 10 days; type: organism-based; details: in vivo, 240 h, dose 40-80 mg/kg/day, time 10 day
Summary of the method: (§1)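 nu/nu mice were given subcutaneous right-flank implants in 1:1 DMEM/matrigel: 1 million BaF3 fusion cells or 5 million KM-12-LUC cells. Oral gavage started at 150–200 mm3 (xenograft) or 200–400 mm3 (allograft). Dosing used 40 or 80 mg/kg in HKI vehicle (0.5% methylcellulose/0.4% Tween 80 in ddH2O), with 5 mice per group. Body weight was recorded daily and behaviour observed.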

[2] = target: T1, Platelet-derived growth factor receptor beta (Homo sapiens, UniProt P09619); experiment: Inhibition of TEL fused PDGFRbeta (unknown origin) transfected in mouse BAF3 cells assessed as growth inhibition after 72 hrs by CCK8 assay; type: cell-based
T1 sequence (P09619 whole entry, the tested form may be a part): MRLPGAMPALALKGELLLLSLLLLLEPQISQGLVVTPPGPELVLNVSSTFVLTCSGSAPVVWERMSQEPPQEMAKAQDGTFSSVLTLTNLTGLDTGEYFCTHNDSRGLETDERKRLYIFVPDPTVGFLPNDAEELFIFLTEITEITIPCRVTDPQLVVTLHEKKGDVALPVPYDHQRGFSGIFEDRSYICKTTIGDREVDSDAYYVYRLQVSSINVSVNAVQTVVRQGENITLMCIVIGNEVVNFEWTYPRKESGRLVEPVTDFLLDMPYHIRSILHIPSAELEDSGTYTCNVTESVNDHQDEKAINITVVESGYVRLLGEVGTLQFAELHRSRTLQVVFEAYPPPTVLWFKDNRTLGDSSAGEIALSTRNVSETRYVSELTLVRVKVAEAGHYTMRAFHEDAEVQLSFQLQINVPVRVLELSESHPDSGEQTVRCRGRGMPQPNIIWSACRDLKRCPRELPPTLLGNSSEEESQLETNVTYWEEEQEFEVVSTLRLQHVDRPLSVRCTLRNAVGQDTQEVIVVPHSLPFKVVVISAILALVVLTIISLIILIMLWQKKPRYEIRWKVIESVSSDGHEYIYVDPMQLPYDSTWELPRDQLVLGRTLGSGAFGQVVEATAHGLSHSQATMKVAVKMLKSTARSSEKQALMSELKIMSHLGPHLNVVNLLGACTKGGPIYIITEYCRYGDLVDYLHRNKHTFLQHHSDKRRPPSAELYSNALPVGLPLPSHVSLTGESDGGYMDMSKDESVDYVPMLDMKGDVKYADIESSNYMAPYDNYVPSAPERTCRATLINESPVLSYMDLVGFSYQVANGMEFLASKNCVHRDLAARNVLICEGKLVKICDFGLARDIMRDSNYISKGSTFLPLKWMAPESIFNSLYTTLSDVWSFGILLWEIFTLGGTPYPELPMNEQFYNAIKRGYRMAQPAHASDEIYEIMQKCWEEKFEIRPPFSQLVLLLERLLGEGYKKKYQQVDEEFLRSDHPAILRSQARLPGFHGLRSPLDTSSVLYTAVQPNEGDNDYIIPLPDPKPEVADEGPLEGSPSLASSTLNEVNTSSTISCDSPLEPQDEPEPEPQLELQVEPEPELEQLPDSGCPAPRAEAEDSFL
Summary of the method: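 TEL-fusion isogenic BaF3 lines were built in-house and grown in RPMI 1640 with 10% FBS and 1% penicillin/streptomycin at 37 °C under 5% CO2. Cells were spun down before use.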

[3] = Cmax in mouse at 1 mg/kg, iv; type: ADME, organism-based; set-up: route intravenous, dose 1 mg/kg; details: in vivo
[4] = Apparent volume of distribution in Sprague-Dawley rat at 10 mg/kg, po; type: ADME, organism-based; details: in vivo
[5] = Half life in Sprague-Dawley rat at 1 mg/kg, iv; type: ADME, organism-based; details: in vivo
[6] = Tmax in Sprague-Dawley rat at 1 mg/kg, iv; type: ADME, organism-based; details: in vivo
Summary of the method: (§2)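 Single-dose PK in mice, Sprague Dawley rats and beagle dogs, given i.v. (1 mg/kg) or p.o. (10 mg/kg mice and rats; 5 mg/kg dogs). AUC0-t, T1/2, Tmax and oral bioavailability (F) derived from plasma profiles.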

BaF3 [7] = experiment: Antitumor activity against mouse BAF3 cells harboring LMNA fused TRKA-G667S mutant allografted in nude mouse assessed as tumor growth inhibition at 40 mg/kg, po administered twice daily for 10 days relative to control; type: functional; details: 240 h, time 10 day, read-out: TGI
Summary of the method: (§3)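 Nu/nu mice given 1 million BaF3 cells (TEL-TRKA, TEL-TRKB, TEL-TRKC, LMNA-TRKA-F589L or LMNA-TRKA-G667S) in DMEM, 1:1 with matrigel, injected subcutaneously into the right flank; oral gavage began at 200–400 mm³, 5 mice per group, compound in 0.5% methylcellulose/0.4% Tween 80 in ddH₂O, 10 days; tumor volume [(W²×L)/2] and body weight recorded daily; TGI versus vehicle.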

[8] = AUC (0 to t) in Sprague-Dawley rat at 10 mg/kg, po; type: ADME, organism-based; set-up: dose 10 mg/kg; details: in vivo
Summary of the method: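 Intravenous and oral arms were run in parallel in each species (mice, Sprague Dawley rats, beagle dogs). Exposure is reported as AUC0-t in ng/mL·h.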

[9] = target: T2, BDNF/NT-3 growth factors receptor (Homo sapiens, UniProt Q16620); experiment: Inhibition of human TRKB assessed as remaining enzyme activity at 1 uM by Kinomescan method relative to control
Target sequence in this assay (Q16620 32-822 limits assumed): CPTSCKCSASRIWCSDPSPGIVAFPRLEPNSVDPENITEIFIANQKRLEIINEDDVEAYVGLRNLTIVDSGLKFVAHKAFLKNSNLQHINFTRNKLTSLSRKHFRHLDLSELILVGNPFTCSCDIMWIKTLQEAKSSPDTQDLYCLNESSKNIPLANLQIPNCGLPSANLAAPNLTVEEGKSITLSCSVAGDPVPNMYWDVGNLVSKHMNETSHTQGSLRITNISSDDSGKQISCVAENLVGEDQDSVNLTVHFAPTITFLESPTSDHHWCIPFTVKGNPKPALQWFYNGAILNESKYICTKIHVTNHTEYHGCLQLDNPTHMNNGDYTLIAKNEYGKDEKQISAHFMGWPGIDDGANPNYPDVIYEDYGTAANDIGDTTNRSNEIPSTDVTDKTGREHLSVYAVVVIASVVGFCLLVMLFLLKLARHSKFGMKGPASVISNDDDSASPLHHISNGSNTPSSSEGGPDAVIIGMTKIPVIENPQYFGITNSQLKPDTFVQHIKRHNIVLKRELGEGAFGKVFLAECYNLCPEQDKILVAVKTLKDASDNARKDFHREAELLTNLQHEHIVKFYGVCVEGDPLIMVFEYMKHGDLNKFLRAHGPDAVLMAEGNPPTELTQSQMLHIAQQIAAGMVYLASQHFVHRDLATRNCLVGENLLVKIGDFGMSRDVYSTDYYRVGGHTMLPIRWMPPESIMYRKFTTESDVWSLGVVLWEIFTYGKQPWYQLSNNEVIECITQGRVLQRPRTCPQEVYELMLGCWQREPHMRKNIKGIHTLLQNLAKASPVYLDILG

[10] = target: T2, BDNF/NT-3 growth factors receptor; experiment: Inhibition of TEL fused wild type TRKB (unknown origin) transfected in mouse BaF3 cells assessed as reduction in phosphorylation at Y515 residue after 2 hrs by Western blot analysis; type: cell-based
Summary of the method: (§4)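 Isogenic BaF3 lines, made in-house, grown in RPMI 1640 with 10% FBS and 1% penicillin/streptomycin at 37 °C under 5% CO2. Serially diluted compound added for 2 h. Cells collected and lysed, and lysates analysed by western blotting for phospho-TRK. EC50 derived from the blots.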
Target sequence in this assay (Q16620 whole entry, the tested form may be a part): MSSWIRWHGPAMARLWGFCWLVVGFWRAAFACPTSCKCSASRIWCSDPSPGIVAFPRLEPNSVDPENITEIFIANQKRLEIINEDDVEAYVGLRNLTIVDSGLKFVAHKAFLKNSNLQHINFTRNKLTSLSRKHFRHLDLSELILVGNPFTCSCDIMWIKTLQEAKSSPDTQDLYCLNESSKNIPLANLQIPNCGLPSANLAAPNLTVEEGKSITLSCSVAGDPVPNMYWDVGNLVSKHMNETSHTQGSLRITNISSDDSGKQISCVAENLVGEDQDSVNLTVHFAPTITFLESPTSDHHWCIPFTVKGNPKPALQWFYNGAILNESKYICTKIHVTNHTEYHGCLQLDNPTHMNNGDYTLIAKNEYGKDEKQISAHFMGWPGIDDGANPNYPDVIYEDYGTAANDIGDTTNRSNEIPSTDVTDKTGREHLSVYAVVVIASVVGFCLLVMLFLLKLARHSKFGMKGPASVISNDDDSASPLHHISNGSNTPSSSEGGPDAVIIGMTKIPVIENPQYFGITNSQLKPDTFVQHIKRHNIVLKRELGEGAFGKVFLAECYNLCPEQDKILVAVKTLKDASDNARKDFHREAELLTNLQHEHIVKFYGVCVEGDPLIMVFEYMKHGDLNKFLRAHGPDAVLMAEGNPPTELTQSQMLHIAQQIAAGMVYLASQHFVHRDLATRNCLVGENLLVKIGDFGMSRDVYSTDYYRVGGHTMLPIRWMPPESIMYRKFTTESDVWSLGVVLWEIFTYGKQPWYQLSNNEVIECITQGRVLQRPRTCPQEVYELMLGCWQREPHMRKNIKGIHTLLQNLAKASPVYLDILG

[11] = Oral bioavailability in Sprague-Dawley rat at 10 mg/kg; type: ADME, organism-based; details: in vivo; summary of the method: as §2
[12] = Apparent clearance in Beagle dog at 5 mg/kg, po; type: ADME, organism-based, Canis lupus familiaris; details: in vivo, read-out: CLz/F (converted)
[13] = Toxicity in mouse xenografted with human […] cells assessed as effect on abnormal behaviour at 40 to 80 mg/kg, po administered once daily for 10 days; type: organism-based; details: in vivo, 240 h, dose 40-80 mg/kg/day, time 10 day; summary of the method: as §1
[14] = Tmax in Beagle dog at 5 mg/kg, po; type: ADME, organism-based, Canis lupus familiaris; details: in vivo; summary of the method: as §2
[15] = Toxicity in mouse xenografted with human […] cells assessed as effect on body weight at 40 to 80 mg/kg, po administered once daily for 10 days; type: organism-based; details: in vivo, 240 h, dose 40-80 mg/kg/day, time 10 day; summary of the method: as §1
BaF3 [16] = experiment: Antitumor activity against mouse BAF3 cells harboring TEL fused TRKA allografted in nude mouse assessed as tumor growth inhibition at 80 mg/kg, po administered once daily for 10 days relative to control; type: functional; details: 240 h, time 10 day, read-out: TGI; summary of the method: as §3
BaF3 [17] = experiment: Antitumor activity against mouse BAF3 cells harboring TEL fused TRKA allografted in nude mouse assessed as tumor growth inhibition at 40 mg/kg, po administered once daily for 10 days relative to control; type: functional; details: 240 h, time 10 day, read-out: TGI; summary of the method: as §3
BaF3 [18] = experiment: Antitumor activity against mouse BAF3 cells harboring TEL fused TRKC allografted in nude mouse assessed as tumor growth inhibition administered orally once daily for 10 days; type: functional, cell-based; details: dose 40-80 mg/kg/day, time 10.0 day; summary of the method: as §3
[19] = Apparent volume of distribution in Sprague-Dawley rat at 1 mg/kg, iv; type: ADME, organism-based; details: in vivo, read-out: Vz
BaF3 [20] = experiment: Inhibition of LMNA fused TRKA V573M mutant (unknown origin) transfected in mouse BAF3 cells assessed as growth inhibition after 72 hrs by CCK8 assay; type: cell-based; details: Homo sapiens
KM12-Luc = experiment: Induction of cell cycle arrest in human KM-12-LUC cells assessed as accumulation at G0/G1 phase at 0.01 to 10 uM after 24 hrs by PI/RNase staining based flow cytometric analysis; type: functional; details: dose 0.01-10 µM
Summary of the method: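 KM-12-LUC cells treated with DMSO or serially diluted compound. Cells fixed in cold 70% ethanol overnight at −20 °C, then stained with PI/RNase buffer. Cell cycle distribution measured by flow cytometry.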

[21] = Toxicity in mouse xenografted with mouse BAF3 cells harboring TEL fused TRKC assessed as effect on body weight at 40 to 80 mg/kg, po administered once daily for 10 days; type: organism-based; details: in vivo, 240 h, dose 40-80 mg/kg/day, time 10 day; summary of the method: as §1
[22] = target: T3, High affinity nerve growth factor receptor (Homo sapiens, UniProt P04629); experiment: Inhibition of human TRKA by Z-LYTE or ADP-Glo assay
T3 sequence (P04629 whole entry): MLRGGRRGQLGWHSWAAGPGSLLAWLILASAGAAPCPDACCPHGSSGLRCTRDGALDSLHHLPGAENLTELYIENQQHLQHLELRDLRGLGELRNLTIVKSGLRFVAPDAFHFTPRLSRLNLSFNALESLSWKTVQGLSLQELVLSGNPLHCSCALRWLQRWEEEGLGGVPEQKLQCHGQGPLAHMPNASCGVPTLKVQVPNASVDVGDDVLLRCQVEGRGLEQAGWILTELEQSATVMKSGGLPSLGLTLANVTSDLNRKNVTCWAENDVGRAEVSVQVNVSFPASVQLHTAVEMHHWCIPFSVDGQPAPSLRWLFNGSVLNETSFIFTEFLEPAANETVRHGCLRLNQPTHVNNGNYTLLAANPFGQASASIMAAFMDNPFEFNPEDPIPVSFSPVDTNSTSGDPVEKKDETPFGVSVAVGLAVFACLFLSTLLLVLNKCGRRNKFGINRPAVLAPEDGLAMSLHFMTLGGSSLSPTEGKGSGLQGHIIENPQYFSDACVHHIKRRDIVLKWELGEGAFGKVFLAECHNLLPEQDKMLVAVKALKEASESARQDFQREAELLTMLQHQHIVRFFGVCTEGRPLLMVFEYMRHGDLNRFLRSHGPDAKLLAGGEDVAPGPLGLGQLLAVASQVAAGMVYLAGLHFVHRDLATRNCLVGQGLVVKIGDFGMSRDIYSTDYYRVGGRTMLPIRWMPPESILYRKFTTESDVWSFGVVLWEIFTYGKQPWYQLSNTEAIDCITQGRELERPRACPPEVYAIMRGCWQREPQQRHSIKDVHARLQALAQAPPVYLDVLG
Summary of the method: (§5)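 Purified kinase proteins tested biochemically in Z'LYTE or ADP-Glo format.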

[23] = target: T1, Platelet-derived growth factor receptor beta; experiment: Inhibition of human PDGFR beta by Z-LYTE or ADP-Glo assay; summary of the method: as §5
[24] = Tmax in mouse at 1 mg/kg, iv; type: ADME, organism-based; details: in vivo; summary of the method: as §2
[25] = Toxicity in mouse xenografted with mouse BAF3 cells harboring TEL fused TRKB assessed as effect on animals behaviour at 40 to 80 mg/kg, po administered once daily for 10 days; type: organism-based; details: in vivo, 240 h, dose 40-80 mg/kg/day, time 10 day; summary of the method: as §1
[26] = Toxicity in mouse xenografted with mouse BAF3 cells harboring TEL fused TRKB assessed as effect on body weight at 40 to 80 mg/kg, po administered once daily for 10 days; type: organism-based; details: in vivo, 240 h, dose 40-80 mg/kg/day, time 10 day; summary of the method: as §1
[27] = target: T3, High affinity nerve growth factor receptor; experiment: Inhibition of TEL fused wild type TRKA (unknown origin) transfected in mouse BaF3 cells assessed as reduction in phosphorylation at Y490 residue after 2 hrs by Western blot analysis; type: cell-based; summary of the method: as §4

Cc1nc(NC(=O)CN2CCN(C)CC2)sc1-c1ccc2c(/C=C/c3ccccn3)n[nH]c2c1
Activity [1]: Non-Toxic
GI50 [2]: 1.4 nM
Cmax [3]: 1110 ng/mL
Vz [4]: 37.364 L/kg
t1/2 [5]: 2.7 h
Tmax [6]: 1.8 min
inhibition in vivo at 40 mg/kg (BaF3 [7]): 64.9%
AUC(0-t) [8]: 952 ng·h/mL
Activity [9]: 0.05%
EC50 [10]: 69 nM
bioavailability [11]: 26%
CL/F [12]: 140 mL/min/kg
Activity [13]: Non-Toxic
Tmax [14]: 4.3 h
Activity [15]: Non-Toxic
inhibition in vivo at 80 mg/kg/day (BaF3 [16]): 67.5%
inhibition in vivo at 40 mg/kg/day (BaF3 [17]): 52.2%
Activity (BaF3 [18]): Dose-dependent effect
Vd [19]: 9.68 L/kg
GI50 (BaF3 [20]): 3 nM
Activity (KM12-Luc): Active
Activity [21]: Non-Toxic
IC50 [22]: 10.5 nM
IC50 [23]: 95.7 nM
Tmax [24]: 1.98 min
Activity [25]: Non-Toxic
Activity [26]: Non-Toxic
EC50 [27]: 26 nM
